Results taken from ChEMBL document CHEMBL4196179, “Synthesis and Pharmacological Evaluation of Noscapine-Inspired 5-Substituted Tetrahydroisoquinolines as Cytotoxic Agents” (J Med Chem, 2018).
The source made the active and inactive calls. The rule behind the calls is not given here.

What was measured:
PC-3 = assay: Cytotoxicity against human PC3 cells assessed as reduction in cell viability after 5 days by cellTiter-blue assay; type: functional, cell-based; conditions: PC-3, 120 h
MCF7 [1] = assay: Cytotoxicity against human MCF7 cells assessed as reduction in cell viability after 5 days by cellTiter-blue assay; type: functional, cell-based; conditions: MCF7, 120 h
MCF7 [2] = assay: Cell cycle arrest in human MCF7 cells assessed as increase in accumulation at G2/M phase at 10 uM after 18 hrs by Hoechst 33342 staining based FACS analysis relative to control; type: functional
Outline: (§1)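 Cells seeded 48 h beforehand, treated 18 h with test compounds at 10 µM or vincristine at 100 nM, then trypsinised and stained with Hoechst 33342 for 60 min; FACS read at 450 nm; % G2/M increase calculated relative to 0.1% DMSO vehicle; mean ± SEM of three independent experiments.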

PANC-1 [3] = assay: Cell cycle arrest in human PANC1 cells assessed as increase in accumulation at G2/M phase at 10 uM after 18 hrs by Hoechst 33342 staining based FACS analysis relative to control; type: functional; outline: as §1
[4] = Binding affinity to recombinant P-gp cys-less mutant (unknown origin) in proteoliposomes assessed as increase in ATP hydrolysis rate after 40 mins by colorimetric assay; parameters: species or system Homo sapiens
Outline: (§2)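 P-gp expressed in High-Five insect cells via recombinant baculovirus, IMAC-purified and reconstituted into proteoliposomes; 0.1-0.5 µg incubated with 2 mM ATP and drug at 10^-9 to 10^-4 M for 40 min at 37 °C; liberated Pi measured colorimetrically; EC50 and extent of stimulation from dose-response fit against drug-free basal activity.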

PANC-1 [5] = assay: Cell cycle arrest in human PANC1 cells assessed as accumulation at G1 phase at 10 uM after 18 hrs by Hoechst 33342 staining based FACS analysis (reference value: 70.7%); type: functional
PANC-1 [6] = assay: Cell cycle arrest in human PANC1 cells assessed as accumulation at S phase at 10 uM after 18 hrs by Hoechst 33342 staining based FACS analysis (reference value: 11.1%); type: functional
PANC-1 [7] = assay: Cell cycle arrest in human PANC1 cells assessed as accumulation at G2/M phase at 10 uM after 18 hrs by Hoechst 33342 staining based FACS analysis (reference value: 13.7%); type: functional
Sus scrofa [8] = organism: Sus scrofa; assay: Inhibition of pig tubulin polymerization assessed as Vmax of tubulin polymerization at 10 uM after 60 mins turbidimetric analysis (reference value: 27 +/- 2 milliOD/min)
MCF7 [9] = assay: Antiproliferative activity against human MCF7 cells after 6 days by MTT assay; type: functional, cell-based; conditions: MCF7, 144 h
Outline: (§3)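 Cells seeded overnight at 1500/well, then exposed to a range of concentrations for 6 d; viability by MTT (570 nm, background-subtracted, normalised to untreated control = 100%); EC50 from sigmoidal dose-response fit by non-linear least squares; mean ± SEM of at least 8 independent observations. MCF-7 in MEMα + 10% FBS; NCI/AdrRES in DMEM + 10% FCS with periodic 3 µM doxorubicin selection.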

NCI/ADR-RES [10] = assay: Antiproliferative activity against human NCI/ADR-RES cells after 6 days by MTT assay; type: functional, cell-based; conditions: 144 h; outline: as §3
MCF7 [11] = assay: Effect on calcein-AM accumulation in human wild type MCF7 cells at 1 uM by fluorescence assay; type: functional, cell-based
Outline: (§4)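 Cells seeded at 2 × 10^3/well and grown 2 d, washed and placed in HBSS; test compound added at 2X in HBSS with DMSO ≤1% final, then calcein-AM at 1 µM final; intracellular fluorescence followed over time, rate taken as slope from linear regression.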

NCI/ADR-RES [12] = assay: Inhibition of P-gp in human NCI/ADR-RES cells assessed as rate of calcein-AM accumulation at 1 uM by fluorescence assay; type: cell-based; outline: as §4
Homo sapiens [13] = organism: Homo sapiens; assay: Binding affinity to recombinant P-gp cys-less mutant (unknown origin) in proteoliposomes assessed as increase in ATP hydrolysis rate at 10^-9 to 10^-4 M after 40 mins by colorimetric assay relative to basal control; outline: as §2
Homo sapiens [14] = organism: Homo sapiens; assay: Inhibition of P-gp in human NCI/ADR-RES cells assessed as potentiation of vinblastine-induced cytotoxicity by measuring combination index at 1 uM compound concentration after 6 days by MTT assay; type: cell-based
Homo sapiens [15] = organism: Homo sapiens; assay: Inhibition of P-gp in human NCI/ADR-RES cells assessed as potentiation of vinblastine-induced cytotoxicity by measuring combination index at 0.3 uM compound concentration after 6 days by MTT assay; type: cell-based
Homo sapiens [16] = organism: Homo sapiens; assay: Inhibition of P-gp in human NCI/ADR-RES cells assessed as potentiation of vinblastine-induced cytotoxicity by measuring combination index at 0.1 uM compound concentration after 6 days by MTT assay; type: cell-based
MCF7 [17] = assay: Synergistic antiproliferative activity against human MCF7 cells assessed as reduction in cell viability at 1 uM after 6 days in presence of vinblastine by MTT assay; type: functional
MCF7 [18] = assay: Synergistic antiproliferative activity against human MCF7 cells assessed as reduction in cell viability at 0.3 uM after 6 days in presence of vinblastine by MTT assay; type: functional
MCF7 [19] = assay: Synergistic antiproliferative activity against human MCF7 cells assessed as reduction in cell viability at 0.1 uM after 6 days in presence of vinblastine by MTT assay; type: functional
Sus scrofa [20] = organism: Sus scrofa; assay: Stabilization of pig tubulin assessed as Vmax of tubulin polymerization at 10 uM after 60 mins turbidimetric analysis (reference value: 27 +/- 2 milliOD/min)

| SMILES | Activity (MCF7 [2]) [%] | Activity (PANC-1 [3]) [%] | other results |
| --- | --- | --- | --- |
| CCNC(=O)N1CCc2cc3c(c(OC)c2[C@@H]1[C@H]1OC(=O)c2c1ccc(OC)c2OC)OCO3 |  |  | EC50 (PC-3): 6.7 µM; EC50 (MCF7 [1]): 3.6 µM |
| COc1cccc(C2c3c(c(Br)c4c(c3OC)OCO4)CCN2C)c1OC (centres undefined) | 29 | 16 |  |
| COc1ccc(CC2c3c(c(Br)c4c(c3OC)OCO4)CCN2C)cc1 (centres undefined) | 180 | 226 |  |
| CCNC(=O)N1CCc2c(Br)c3c(c(OC)c2C1c1cccc(OC)c1OC)OCO3 (centres undefined) | 19 | 14 |  |
| COc1cc(C2c3c(c(Br)c4c(c3OC)OCO4)CCN2C)cc(OC)c1OC (centres undefined) | 48 | 12 |  |
| CCNC(=O)N1CCc2c(Br)c3c(c(OC)c2C1c1ccccc1)OCO3 (centres undefined) | 6 | -2 |  |
| COc1ccc2c(c1OC)CC1c3c(c(Br)c4c(c3OC)OCO4)CCN1C2 (centres undefined) | 28 | 9 |  |
| CCNC(=O)N1CCc2c(Br)c3c(c(OC)c2C1Cc1cccc(OC)c1OC)OCO3 (centres undefined) | 11 | 28 |  |
| CCNC(=O)N1CCc2c(Br)c3c(c(OC)c2C1c1cc(OC)c(OC)c(OC)c1)OCO3 (centres undefined) | 3 | 2 |  |
| CCNC(=O)N1CCc2c(Br)c3c(c(OC)c2C1Cc1ccc(OC)cc1)OCO3 (centres undefined) | 208 | 175 | EC50 [4]: 2.4 µM; Activity (PANC-1 [5]): 53.5%; Activity (PANC-1 [6]): 7.7%; Activity (PANC-1 [7]): 36.8%; Vmax (milli optical density/minute) (Sus scrofa [8]): 20; IC50 (MCF7 [9]): 2.7 µM; IC50 (NCI/ADR-RES [10]): 2.5 µM; Activity (MCF7 [11]): inactive; Activity (NCI/ADR-RES [12]): 78 RFU/min; fold change (FC) (Homo sapiens [13]): 6.2; CI (Homo sapiens [14]): 0.95; CI (Homo sapiens [15]): 0.57; CI (Homo sapiens [16]): 0.6; CI (MCF7 [17]): 1.5; CI (MCF7 [18]): 1.02; CI (MCF7 [19]): 1.09 |
| COc1c2c(c(Br)c3c1C(Cc1ccccc1)N(C)CC3)OCO2 (centres undefined) | 9 | 13 |  |
| COc1cccc(CC2c3c(c(Br)c4c(c3OC)OCO4)CCN2C)c1OC (centres undefined) | 32 | 8 |  |
| COC(=O)C1=C(C)NC(C)=C(C(=O)OCCN(C)Cc2ccccc2)C1c1cccc([N+](=O)[O-])c1 (centres undefined) [NICARDIPINE] |  |  | EC50 [4]: 4.7 µM; Activity (NCI/ADR-RES [12]): 107 RFU/min; fold change (FC) (Homo sapiens [13]): 13.6 |
| CC(=O)O[C@H]1C(=O)[C@@]2(C)[C@H]([C@H](OC(=O)c3ccccc3)[C@]3(O)C[C@H](OC(=O)[C@H](O)[C@@H](NC(=O)c4ccccc4)c4ccccc4)C(C)=C1C3(C)C)[C@]1(OC(C)=O)CO[C@@H]1C[C@@H]2O |  |  | Vmax (milli optical density/minute) (Sus scrofa [20]): 76 |
